Results published in ChEMBL document CHEMBL3616437, “Thiazole compounds with activity against Cryptococcus gattii and Cryptococcus neoformans in vitro” (Eur J Med Chem, 2015).
Calls of active or inactive are those of the source. No cut-off for these calls is given here.

Experiments:
[1] = test system: Cryptococcus bacillisporus; test: Antifungal activity against Cryptococcus gattii ATCC 32608 assessed as reduction in cell viability after at 1.9 uM 6 to 72 hrs by MTT assay; format: functional
Cryptococcus neoformans [2] = test: Ratio of compound MIC for Cryptococcus neoformans 28JF in presence of fluconazole to compound MIC for Cryptococcus neoformans 28JF in absence of fluconazole by checkerboard microtiter test; format: functional
Outline: (§1)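 Checkerboard microdilution: eight two-fold dilutions of test compound (0.11 to 15.6 µM) crossed with amphotericin B (0.025 to 3.9 µM, in DMSO) or fluconazole (0.48 to 62.5 µM, in water). Inoculum per CLSI M27-A3 in RPMI-MOPS pH 7.0, 1-5 x10^3 cells/mL. Growth 48 to 72 h. Effective MIC is the combination concentration giving complete inhibition. FICs derived from MICs in combination versus alone.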

Cryptococcus neoformans [3] = test: Ratio of compound MIC for Cryptococcus neoformans WP in presence of fluconazole to compound MIC for Cryptococcus neoformans WP in absence of fluconazole by checkerboard microtiter test; format: functional; outline: as §1
[4] = test system: Cryptococcus gattii species complex; test: Ratio of compound MIC for Cryptococcus gattii L24/01 in presence of fluconazole to compound MIC for Cryptococcus gattii L24/01 in absence of fluconazole by checkerboard microtiter test; format: functional, Cryptococcus bacillisporus; outline: as §1
Cryptococcus gattii [5] = test: Ratio of compound MIC for Cryptococcus gattii ATCC 24065 in presence of fluconazole to compound MIC for Cryptococcus gattii ATCC 24065 in absence of fluconazole by checkerboard microtiter test
Cryptococcus neoformans [6] = test: Ratio of compound MIC for Cryptococcus neoformans ATCC 24067 in presence of amphotericin B to compound MIC for Cryptococcus neoformans ATCC 24067 in absence of amphotericin B by checkerboard microtiter test; format: functional; outline: as §1
Cryptococcus neoformans [7] = test: Ratio of compound MIC for Cryptococcus neoformans 96806 in presence of fluconazole to compound MIC for Cryptococcus neoformans 96806 in absence of fluconazole by checkerboard microtiter test; format: functional; outline: as §1
[8] = test system: Cryptococcus gattii species complex; test: Ratio of compound MIC for Cryptococcus gattii L28/02 in presence of fluconazole to compound MIC for Cryptococcus gattii L28/02 in absence of fluconazole by checkerboard microtiter test; format: functional, Cryptococcus bacillisporus; outline: as §1
Cryptococcus neoformans [9] = test: Antifungal activity against Cryptococcus gattii ATCC 24065 assessed as reduction in cell viability at 1.9 uM after 6 to 72 hrs by MTT assay; format: functional, Cryptococcus bacillisporus
Cryptococcus gattii [10] = test: Ratio of compound MIC for Cryptococcus gattii ATCC 24065 in presence of amphotericin B to compound MIC for Cryptococcus gattii ATCC 24065 in absence of amphotericin B by checkerboard microtiter test
[11] = test system: Cryptococcus gattii species complex; test: Ratio of compound MIC for Cryptococcus gattii LMM818 in presence of amphotericin B to compound MIC for Cryptococcus gattii LMM818 in absence of amphotericin B by checkerboard microtiter test; format: functional, Cryptococcus bacillisporus; outline: as §1
[12] = test system: Cryptococcus gattii species complex; test: Antifungal activity against Cryptococcus gattii 23/10993 assessed as reduction in cell viability at 1.9 uM after 6 to 72 hrs by MTT assay; format: functional, Cryptococcus bacillisporus
Cryptococcus neoformans [13] = test: Ratio of compound MIC for Cryptococcus neoformans ATCC 62066 in presence of fluconazole to compound MIC for Cryptococcus neoformans ATCC 62066 in absence of fluconazole by checkerboard microtiter test; format: functional; outline: as §1
Cryptococcus neoformans [14] = test: Ratio of compound MIC for Cryptococcus neoformans ATCC 28957 in presence of fluconazole to compound MIC for Cryptococcus neoformans ATCC 28957 in absence of fluconazole by checkerboard microtiter test; format: functional; outline: as §1
[15] = test system: Cryptococcus gattii species complex; test: Antifungal activity against Cryptococcus gattii 547/OTTI-97-PI-10 assessed as reduction in cell viability at 1.9 uM after 6 to 72 hrs by MTT assay; format: functional, Cryptococcus bacillisporus
Cryptococcus neoformans [16] = test: Ratio of compound MIC for Cryptococcus neoformans F10 in presence of amphotericin B to compound MIC for Cryptococcus neoformans F10 in absence of amphotericin B by checkerboard microtiter test; format: functional; outline: as §1
[17] = test system: Cryptococcus gattii species complex; test: Ratio of compound MIC for Cryptococcus gattii 196L/03 in presence of fluconazole to compound MIC for Cryptococcus gattii 196L/03 in absence of fluconazole by checkerboard microtiter test; format: functional, Cryptococcus bacillisporus; outline: as §1
[18] = test system: Cryptococcus gattii species complex; test: Ratio of compound MIC for Cryptococcus gattii 23/10993 in presence of amphotericin B to compound MIC for Cryptococcus gattii 23/10993 in absence of amphotericin B by checkerboard microtiter test; format: functional, Cryptococcus bacillisporus; outline: as §1
Cryptococcus neoformans [19] = test: Ratio of compound MIC for Cryptococcus neoformans LMM820 in presence of fluconazole to compound MIC for Cryptococcus neoformans LMM820 in absence of fluconazole by checkerboard microtiter test; format: functional; outline: as §1
[20] = test system: Cryptococcus gattii species complex; test: Ratio of compound MIC for Cryptococcus gattii 547/OTTI-97-PI-10 in presence of amphotericin B to compound MIC for Cryptococcus gattii 547/OTTI-97-PI-10 in absence of amphotericin B by checkerboard microtiter test; format: functional, Cryptococcus bacillisporus; outline: as §1
[21] = test system: Cryptococcus gattii species complex; test: Ratio of compound MIC for Cryptococcus gattii L27/01 in presence of amphotericin B to compound MIC for Cryptococcus gattii L27/01 in absence of amphotericin B by checkerboard microtiter test; format: functional, Cryptococcus bacillisporus; outline: as §1
[22] = test system: Cryptococcus gattii species complex; test: Ratio of compound MIC for Cryptococcus gattii 1913ER in presence of fluconazole to compound MIC for Cryptococcus gattii 1913ER in absence of fluconazole by checkerboard microtiter test; format: functional, Cryptococcus bacillisporus; outline: as §1
[23] = test system: Cryptococcus gattii species complex; test: Ratio of compound MIC for Cryptococcus gattii L24/01 in presence of amphotericin B to compound MIC for Cryptococcus gattii L24/01 in absence of amphotericin B by checkerboard microtiter test; format: functional, Cryptococcus bacillisporus; outline: as §1
[24] = test system: Cryptococcus gattii species complex; test: Antifungal activity against Cryptococcus gattii 196L/03 assessed as reduction in ergosterol content at MIC after 24 hrs by spectrophotometric analysis; format: functional, organism-based; settings: Cryptococcus bacillisporus
Outline: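 Pellet washed and weighed, then saponified in 25% ethanolic KOH at 85°C for 1 h. Extracted with water and n-heptane, read at 282 and 230 nm. Ergosterol taken from a standard curve and expressed as % of growth control.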

[25] = Selectivity index, ratio of IC50 for African green monkey Vero cells to MIC for Cryptococcus gattii ATCC 24065; format: toxicity, cell-based
[26] = test system: Cryptococcus gattii species complex; test: Antifungal activity against Cryptococcus gattii 135L/03 assessed as reduction in cell viability at 3.9 uM after 6 to 72 hrs by MTT assay; format: functional, Cryptococcus bacillisporus
Cryptococcus neoformans [27] = test: Antifungal activity against Cryptococcus neoformans 96806 assessed as reduction in cell viability at 3.9 uM after 6 to 72 hrs by MTT assay; format: functional
[28] = test system: Cryptococcus gattii species complex; test: Antifungal activity against Cryptococcus gattii L24/01 assessed as reduction in cell viability at 3.9 uM after 6 to 72 hrs by MTT assay; format: functional, Cryptococcus bacillisporus
Cryptococcus neoformans [29] = test: Antifungal activity against Cryptococcus neoformans ATCC 24067 assessed as reduction in cell viability at 3.9 uM after 6 to 72 hrs by MTT assay; format: functional
Cryptococcus neoformans [30] = test: Antifungal activity against Cryptococcus neoformans 5396 assessed as reduction in cell viability at 3.9 uM after 6 to 72 hrs by MTT assay; format: functional
[31] = test system: Cryptococcus gattii species complex; test: Antifungal activity against Cryptococcus gattii L28/02 assessed as reduction in cell viability at 3.9 uM after 6 to 72 hrs by MTT assay; format: functional, Cryptococcus bacillisporus
Cryptococcus neoformans [32] = test: Antifungal activity against Cryptococcus neoformans WP assessed as reduction in cell viability at 3.9 uM after 6 to 72 hrs by MTT assay; format: functional

SMILES | fractional inhibitory concentration index (FICI) (Cryptococcus neoformans [2]) | fractional inhibitory concentration index (FICI) (Cryptococcus neoformans [3]) | fractional inhibitory concentration index (FICI) [4] | fractional inhibitory concentration index (FICI) (Cryptococcus gattii [5]) | fractional inhibitory concentration index (FICI) (Cryptococcus neoformans [6]) | fractional inhibitory concentration index (FICI) (Cryptococcus neoformans [7]) | fractional inhibitory concentration index (FICI) [8] | fractional inhibitory concentration index (FICI) (Cryptococcus gattii [10]) | fractional inhibitory concentration index (FICI) [11] | fractional inhibitory concentration index (FICI) (Cryptococcus neoformans [13]) | fractional inhibitory concentration index (FICI) (Cryptococcus neoformans [14]) | fractional inhibitory concentration index (FICI) (Cryptococcus neoformans [16]) | fractional inhibitory concentration index (FICI) [17] | fractional inhibitory concentration index (FICI) [18] | fractional inhibitory concentration index (FICI) (Cryptococcus neoformans [19]) | fractional inhibitory concentration index (FICI) [20] | fractional inhibitory concentration index (FICI) [21] | fractional inhibitory concentration index (FICI) [22] | fractional inhibitory concentration index (FICI) [23] | Activity [24] | further results
C(=N\Nc1nc(-c2ccccc2)cs1)/C1CCCCC1 | 1.99 | 2.47 | 2.47 | 1.58 | 2.67 | 1.76 | 2.47 | 1.72 | 2.58 | 2.04 | 4.47 | 2.62 | 2.47 | 2.67 | 4.24 | 4.74 | 1.34 | 2.09 | 4.87 | – | Activity [1]: 90%; Activity (Cryptococcus neoformans [9]): 90%; Activity [12]: 90%; Activity [15]: 90%
COc1ccc(-c2csc(N/N=C(\C)CCO)n2)cc1 | 1.47 | 2.32 | 3.32 | 0.88 | 2.78 | 2.01 | 1.01 | 2.98 | 4.98 | 2.3 | 2.28 | 2.47 | 1.95 | 3.51 | 2.1 | 2.98 | 4.61 | 2.47 | 4.98 | inactive | Activity [1]: 90%; selectivity ratio [25]: 222; Activity (Cryptococcus neoformans [9]): 90%; Activity [12]: 90%; Activity [15]: 90%
c1ccc(-c2csc(NN=C3CCCC3)n2)cc1 | 3.77 | 2.46 | 6.46 | 3.71 | 1.46 | 1.01 | 4.22 | 1.2 | 2.58 | 2.46 | 3.36 | 2.58 | 1.84 | 2.18 | 4.46 | 2.66 | 2.48 | 2.45 | 2.16 | – | Activity [26]: 80%; Activity (Cryptococcus neoformans [27]): 80%; Activity [28]: 80%; Activity (Cryptococcus neoformans [29]): 80%; Activity (Cryptococcus neoformans [30]): 80%; Activity [31]: 80%; Activity (Cryptococcus neoformans [32]): 80%
C[C@@H]1[C@H](O)[C@@H](C)/C=C/C=C/C=C/C=C/C=C/C=C/C=C/[C@H](O[C@@H]2O[C@H](C)[C@@H](O)[C@H](N)[C@@H]2O)C[C@@H]2O[C@](O)(C[C@@H](O)C[C@@H](O)[C@H](O)CC[C@@H](O)C[C@@H](O)CC(=O)O[C@H]1C)C[C@H](O)[C@H]2C(=O)O [AMPHOTERICIN B] | – | – | – | – | – | – | – | – | – | – | – | – | – | – | – | – | – | – | – | inactive | –
OC(Cn1cncn1)(Cn1cncn1)c1ccc(F)cc1F [FLUCONAZOLE] | – | – | – | – | – | – | – | – | – | – | – | – | – | – | – | – | – | – | – | Active | selectivity ratio [25]: 7.87
COc1ccc(-c2csc(N/N=C/C3CCCCC3)n2)cc1 | 4.59 | 2.21 | 6.79 | 2.43 | 2.36 | 1.01 | 4.38 | 2 | 1.46 | 3.58 | 2.51 | 1.46 | 2.28 | 2.36 | 4.59 | 2.58 | 2.66 | 2.46 | 2.38 | – | Activity [26]: 80%; Activity (Cryptococcus neoformans [27]): 80%; Activity [28]: 80%; selectivity ratio [25]: 25.6; Activity (Cryptococcus neoformans [29]): 80%; Activity (Cryptococcus neoformans [30]): 80%; Activity [31]: 80%; Activity (Cryptococcus neoformans [32]): 80%
